# Several values for one entry are separate records, joined by “and”; a condition that tells them apart may be missing. Equal entries are not always repeated.
# Key:
# Format in all cases: toxicity, cell-based
# Fibroblast = test: Multiplex assay against human fibroblast; conditions: number of replicates 2
# How it was run: (§1)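 Hoechst33342, BioTracker Green Microtubule Cytoskeleton Dye, MitoTracker Red and Annexin V Alexa Fluor 680 were added to live cells at seeding, and imaging on a CQ1 microscope at 37°C and 5% CO2 followed compound addition. Gating by CellPathfinder machine learning separated cells into Hoechst high-intensity objects or normal cells, then normal cells into healthy, pyknosed or fragmented nuclei, then pyknosed cells into mitotic or apoptotic. Per cents of healthy-nucleus cells are reported for the tubulin, mitochondrial-mass and membrane-permeability phenotypes.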
# HEK-293T = test: Multiplex assay against HEK293T; conditions: human, number of replicates 2; how it was run: as §1
# U2OS = test: Multiplex assay against U2OS; conditions: human, number of replicates 2; how it was run: as §1
# [1] = 12 h, 1 µM, compound concentration 1 uM
# [2] = 12 h, 10 µM, compound concentration 10 uM
# [3] = 24 h, 1 µM, compound concentration 1 uM
# [4] = 24 h, 10 µM, compound concentration 10 uM
# [5] = 48 h, 1 µM, compound concentration 1 uM
# [6] = 48 h, 10 µM, compound concentration 10 uM
smiles,measurement,setting,value
Br.Oc1cc2c(cc1O)C(c1ccccc1)CNCC2 (stereo not drawn),Population Apoptotic (%),Fibroblast; [1],86% and 44%
same,Population Fragmented Nuclei (%),Fibroblast; [1],18% and 16%
same,Population Healthy Nuclei (%),Fibroblast; [1],73%
same,Population Hoechst High Intensity Objects (%),Fibroblast; [1],0%
same,Population Membrane Permeable-Phenotype (%),Fibroblast; [1],5% and 4%
same,Population Mitochondria Different-Phenotype (%),Fibroblast; [1],0% and 1%
same,Population Normal (%),Fibroblast; [1],100% and 99%
same,Population Pyknosed Nuclei (%),Fibroblast; [1],8% and 10%
same,Population Tubulin-Different-Phenotype (%),Fibroblast; [1],7% and 6%
same,Total Cell Count,Fibroblast; [1],185 and 180
same,Population Apoptotic (%),Fibroblast; [2],76% and 66%
same,Population Fragmented Nuclei (%),Fibroblast; [2],13% and 12%
same,Population Healthy Nuclei (%),Fibroblast; [2],76% and 79%
same,Population Hoechst High Intensity Objects (%),Fibroblast; [2],0%
same,Population Membrane Permeable-Phenotype (%),Fibroblast; [2],2%
same,Population Mitochondria Different-Phenotype (%),Fibroblast; [2],0% and 4%
same,Population Mitotic Cells (%),Fibroblast; [2],23% and 33%
same,Population Normal (%),Fibroblast; [2],100%
same,Population Pyknosed Nuclei (%),Fibroblast; [2],9% and 8%
same,Population Tubulin-Different-Phenotype (%),Fibroblast; [2],15% and 11%
same,Total Cell Count,Fibroblast; [2],132 and 172
same,Population Apoptotic (%),Fibroblast; [3],31% and 66%
same,Population Fragmented Nuclei (%),Fibroblast; [3],18% and 16%
same,Population Healthy Nuclei (%),Fibroblast; [3],69% and 76%
same,Population Hoechst High Intensity Objects (%),Fibroblast; [3],0%
same,Population Membrane Permeable-Phenotype (%),Fibroblast; [3],6% and 4%
same,Population Mitochondria Different-Phenotype (%),Fibroblast; [3],0%
same,Population Mitotic Cells (%),Fibroblast; [3],68% and 33%
same,Population Normal (%),Fibroblast; [3],100%
same,Population Pyknosed Nuclei (%),Fibroblast; [3],11% and 6%
same,Population Tubulin-Different-Phenotype (%),Fibroblast; [3],6% and 2%
same,Total Cell Count,Fibroblast; [3],187 and 183
same,Population Apoptotic (%),Fibroblast; [4],80% and 50%
same,Population Fragmented Nuclei (%),Fibroblast; [4],12% and 13%
same,Population Healthy Nuclei (%),Fibroblast; [4],84% and 79%
same,Population Hoechst High Intensity Objects (%),Fibroblast; [4],0%
same,Population Membrane Permeable-Phenotype (%),Fibroblast; [4],1%
same,Population Mitochondria Different-Phenotype (%),Fibroblast; [4],0% and 1%
same,Population Mitotic Cells (%),Fibroblast; [4],20% and 50%
same,Population Normal (%),Fibroblast; [4],100%
same,Population Pyknosed Nuclei (%),Fibroblast; [4],3% and 7%
same,Population Tubulin-Different-Phenotype (%),Fibroblast; [4],9% and 13%
same,Total Cell Count,Fibroblast; [4],140 and 169
same,Population Apoptotic (%),Fibroblast; [5],90% and 54%
same,Population Fragmented Nuclei (%),Fibroblast; [5],18% and 14%
same,Population Healthy Nuclei (%),Fibroblast; [5],75% and 79%
same,Population Hoechst High Intensity Objects (%),Fibroblast; [5],0%
same,Population Membrane Permeable-Phenotype (%),Fibroblast; [5],2%
same,Population Mitochondria Different-Phenotype (%),Fibroblast; [5],0%
same,Population Normal (%),Fibroblast; [5],100%
same,Population Pyknosed Nuclei (%),Fibroblast; [5],5%
same,Population Tubulin-Different-Phenotype (%),Fibroblast; [5],4% and 3%
same,Total Cell Count,Fibroblast; [5],175 and 194
same,Population Apoptotic (%),Fibroblast; [6],25% and 42%
same,Population Fragmented Nuclei (%),Fibroblast; [6],19% and 17%
same,Population Healthy Nuclei (%),Fibroblast; [6],77% and 78%
same,Population Hoechst High Intensity Objects (%),Fibroblast; [6],0%
same,Population Membrane Permeable-Phenotype (%),Fibroblast; [6],0% and 1%
same,Population Mitochondria Different-Phenotype (%),Fibroblast; [6],0%
same,Population Mitotic Cells (%),Fibroblast; [6],75% and 57%
same,Population Normal (%),Fibroblast; [6],100%
same,Population Pyknosed Nuclei (%),Fibroblast; [6],2% and 3%
same,Population Tubulin-Different-Phenotype (%),Fibroblast; [6],10% and 9%
same,Total Cell Count,Fibroblast; [6],163 and 182
same,Population Apoptotic (%),HEK-293T; [1],30% and 41%
same,Population Fragmented Nuclei (%),HEK-293T; [1],5% and 3%
same,Population Healthy Nuclei (%),HEK-293T; [1],85%
same,Population Hoechst High Intensity Objects (%),HEK-293T; [1],6% and 4%
same,Population Membrane Permeable-Phenotype (%),HEK-293T; [1],4% and 2%
same,Population Mitochondria Different-Phenotype (%),HEK-293T; [1],9% and 10%
same,Population Mitotic Cells (%),HEK-293T; [1],69% and 58%
same,Population Normal (%),HEK-293T; [1],93% and 95%
same,Population Pyknosed Nuclei (%),HEK-293T; [1],9% and 10%
same,Population Tubulin-Different-Phenotype (%),HEK-293T; [1],45% and 42%
same,Total Cell Count,HEK-293T; [1],950 and 793
same,Population Apoptotic (%),HEK-293T; [2],36% and 47%
same,Population Fragmented Nuclei (%),HEK-293T; [2],4% and 3%
same,Population Healthy Nuclei (%),HEK-293T; [2],86% and 88%
same,Population Hoechst High Intensity Objects (%),HEK-293T; [2],7% and 5%
same,Population Membrane Permeable-Phenotype (%),HEK-293T; [2],2% and 0%
same,Population Mitochondria Different-Phenotype (%),HEK-293T; [2],12% and 21%
same,Population Mitotic Cells (%),HEK-293T; [2],63% and 52%
same,Population Normal (%),HEK-293T; [2],92% and 94%
same,Population Pyknosed Nuclei (%),HEK-293T; [2],8%
same,Population Tubulin-Different-Phenotype (%),HEK-293T; [2],51% and 55%
same,Total Cell Count,HEK-293T; [2],631 and 499
same,Population Apoptotic (%),HEK-293T; [3],20% and 36%
same,Population Fragmented Nuclei (%),HEK-293T; [3],6% and 5%
same,Population Healthy Nuclei (%),HEK-293T; [3],89%
same,Population Hoechst High Intensity Objects (%),HEK-293T; [3],8% and 9%
same,Population Membrane Permeable-Phenotype (%),HEK-293T; [3],3% and 2%
same,Population Mitochondria Different-Phenotype (%),HEK-293T; [3],3%
same,Population Mitotic Cells (%),HEK-293T; [3],80% and 63%
same,Population Normal (%),HEK-293T; [3],91% and 90%
same,Population Pyknosed Nuclei (%),HEK-293T; [3],4% and 5%
same,Population Tubulin-Different-Phenotype (%),HEK-293T; [3],27% and 29%
same,Total Cell Count,HEK-293T; [3],1693 and 1195
same,Population Apoptotic (%),HEK-293T; [4],29% and 50%
same,Population Fragmented Nuclei (%),HEK-293T; [4],9% and 7%
same,Population Healthy Nuclei (%),HEK-293T; [4],86% and 88%
same,Population Hoechst High Intensity Objects (%),HEK-293T; [4],9% and 6%
same,Population Membrane Permeable-Phenotype (%),HEK-293T; [4],4% and 2%
same,Population Mitochondria Different-Phenotype (%),HEK-293T; [4],3% and 12%
same,Population Mitotic Cells (%),HEK-293T; [4],70% and 50%
same,Population Normal (%),HEK-293T; [4],90% and 93%
same,Population Pyknosed Nuclei (%),HEK-293T; [4],4%
same,Population Tubulin-Different-Phenotype (%),HEK-293T; [4],30% and 40%
same,Total Cell Count,HEK-293T; [4],1020 and 788
same,Population Apoptotic (%),HEK-293T; [5],4% and 10%
same,Population Fragmented Nuclei (%),HEK-293T; [5],20% and 11%
same,Population Healthy Nuclei (%),HEK-293T; [5],78% and 85%
same,Population Hoechst High Intensity Objects (%),HEK-293T; [5],11% and 9%
same,Population Membrane Permeable-Phenotype (%),HEK-293T; [5],6% and 5%
same,Population Mitochondria Different-Phenotype (%),HEK-293T; [5],0%
same,Population Mitotic Cells (%),HEK-293T; [5],95% and 89%
same,Population Normal (%),HEK-293T; [5],88% and 90%
same,Population Pyknosed Nuclei (%),HEK-293T; [5],1% and 2%
same,Population Tubulin-Different-Phenotype (%),HEK-293T; [5],17% and 16%
same,Total Cell Count,HEK-293T; [5],4091 and 2858
same,Population Fragmented Nuclei (%),HEK-293T; [6],23% and 14%
same,Population Healthy Nuclei (%),HEK-293T; [6],75% and 82%
same,Population Hoechst High Intensity Objects (%),HEK-293T; [6],9%
same,Population Membrane Permeable-Phenotype (%),HEK-293T; [6],8% and 5%
same,Population Mitochondria Different-Phenotype (%),HEK-293T; [6],0% and 1%
same,Population Mitotic Cells (%),HEK-293T; [6],96% and 84%
same,Population Normal (%),HEK-293T; [6],90%
same,Population Pyknosed Nuclei (%),HEK-293T; [6],1% and 3%
same,Population Tubulin-Different-Phenotype (%),HEK-293T; [6],15% and 21%
same,Total Cell Count,HEK-293T; [6],2576 and 1623
same,Population Fragmented Nuclei (%),U2OS; [1],14% and 5%
same,Population Healthy Nuclei (%),U2OS; [1],80% and 82%
same,Population Hoechst High Intensity Objects (%),U2OS; [1],0%
same,Population Membrane Permeable-Phenotype (%),U2OS; [1],2% and 1%
same,Population Mitochondria Different-Phenotype (%),U2OS; [1],0%
same,Population Mitotic Cells (%),U2OS; [1],100% and 50%
same,Population Normal (%),U2OS; [1],100%
same,Population Pyknosed Nuclei (%),U2OS; [1],6% and 11%
same,Population Tubulin-Different-Phenotype (%),U2OS; [1],67% and 89%
same,Population Apoptotic (%),U2OS; [2],57% and 30%
same,Population Healthy Nuclei (%),U2OS; [2],33% and 85%
same,Population Hoechst High Intensity Objects (%),U2OS; [2],0%
same,Population Membrane Permeable-Phenotype (%),U2OS; [2],0% and 1%
same,Population Mitochondria Different-Phenotype (%),U2OS; [2],0% and 1%
same,Population Mitotic Cells (%),U2OS; [2],42% and 69%
same,Population Normal (%),U2OS; [2],100%
same,Population Tubulin-Different-Phenotype (%),U2OS; [2],50% and 75%
same,Population Apoptotic (%),U2OS; [3],50% and 61%
same,Population Fragmented Nuclei (%),U2OS; [3],8% and 5%
same,Population Healthy Nuclei (%),U2OS; [3],83% and 82%
same,Population Hoechst High Intensity Objects (%),U2OS; [3],2% and 0%
same,Population Membrane Permeable-Phenotype (%),U2OS; [3],2% and 0%
same,Population Mitochondria Different-Phenotype (%),U2OS; [3],2% and 0%
same,Population Mitotic Cells (%),U2OS; [3],50% and 38%
same,Population Normal (%),U2OS; [3],97% and 100%
same,Population Pyknosed Nuclei (%),U2OS; [3],8% and 11%
same,Population Tubulin-Different-Phenotype (%),U2OS; [3],67% and 91%
same,Population Apoptotic (%),U2OS; [4],50% and 44%
same,Population Healthy Nuclei (%),U2OS; [4],58% and 88%
same,Population Hoechst High Intensity Objects (%),U2OS; [4],0%
same,Population Membrane Permeable-Phenotype (%),U2OS; [4],10% and 0%
same,Population Mitochondria Different-Phenotype (%),U2OS; [4],10% and 0%
same,Population Mitotic Cells (%),U2OS; [4],50% and 55%
same,Population Normal (%),U2OS; [4],100%
same,Population Pyknosed Nuclei (%),U2OS; [4],23% and 8%
same,Population Tubulin-Different-Phenotype (%),U2OS; [4],80% and 83%
same,Population Apoptotic (%),U2OS; [5],37% and 53%
same,Population Fragmented Nuclei (%),U2OS; [5],13% and 3%
same,Population Healthy Nuclei (%),U2OS; [5],78% and 89%
same,Population Hoechst High Intensity Objects (%),U2OS; [5],0%
same,Population Membrane Permeable-Phenotype (%),U2OS; [5],5% and 0%
same,Population Mitochondria Different-Phenotype (%),U2OS; [5],2% and 0%
same,Population Mitotic Cells (%),U2OS; [5],62% and 46%
same,Population Normal (%),U2OS; [5],100% and 99%
same,Population Pyknosed Nuclei (%),U2OS; [5],8% and 7%
same,Population Tubulin-Different-Phenotype (%),U2OS; [5],64% and 99%
same,Population Apoptotic (%),U2OS; [6],44% and 64%
same,Population Healthy Nuclei (%),U2OS; [6],54% and 90%
same,Population Hoechst High Intensity Objects (%),U2OS; [6],0%
same,Population Membrane Permeable-Phenotype (%),U2OS; [6],10% and 0%
same,Population Mitochondria Different-Phenotype (%),U2OS; [6],10% and 0%
same,Population Mitotic Cells (%),U2OS; [6],55% and 35%
same,Population Normal (%),U2OS; [6],100%
same,Population Tubulin-Different-Phenotype (%),U2OS; [6],84% and 93%

# Reference: ChEMBL document CHEMBL5303300, “EUbOPEN Chemogenomics Library - Multiplex” (2023)
